H69AR inhibit = proliferation blockers of H69AR lung cancer cells, primary screen, cell-based, human, 86K library; H69AR lung tumor viability, ATP luminescence, 72 h; active compounds read low; viability, % at 10 µM; 6% of 85,000 active; AID 598, 2007;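 active = viability at or below 40%; inactive = viability above 40%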;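 note: multidrug resistant small cell line overexpressing MRP-1 efflux transporter; 100% = mean luminescence of untreated control wells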
HCT116 bCat-KO = primary screen for growth suppressors in beta-catenin knockout HCT116 cells (colon tumor, human); HCT116 beta-catenin knockout viability, CellTiter-Glo, 60 h; active compounds read low; viability, % at 10 µM; 1.5% of 140,000 active;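 active = viability at or under a set limit, the compound median less 4 SD, cut at about 6% in these data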;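 note: 0% = Hyamine 1622 control at 20 µM and 100% = untreated cell control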
Lung fibro prol = antiproliferative effect on LL 47 fibroblasts – human, LL 47 cells, CellTiter-Glo luminescence, primary screen; LL 47 human lung fibroblast viability, ATP luminescence; active compounds read low; viability, % at 10 µM; 1.1% of 85,000 active; AID 719, 2007;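 active = viability at or below 50% in the single dose screen; inactive = viability above 50%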;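 note: compound exposure lasted 72 h before the ATP readout; 100% = median luminescence of untreated cell-only wells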
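Material: Human LL 47 lung fibroblast cells | Input: 1,150 cells/well | Buffer or medium: IMEM plus 15% FBS | Compound dosing: 0.1% DMSO in all compound wells | Times: Overnight cell rest, 72 h compound treatment at 37 °C | Signal: CellTiter-Glo luminescence measuring cellular ATP | Measure: % viability versus median cells-only luminescence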
HUVEC prolif 384 = inhibitors of HUVEC proliferation, primary screen, cell-based, 384-well | CellTiter-Glo luminescence, 72 h; active compounds read low | viability, % at 10 µM (by protocol) | 1.1% of 86,000 active | AID 648, 2007;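 active = viability at or below 30%; inactive = viability above 30%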;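 note: 100% = median luminescence of DMSO-only cell control wells on each plate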
HCT116 PTEN-null = growth suppression of PTEN-null HCT116, primary screen, cell-based, CellTiter-Glo. HCT116 PTEN-null viability, 60 h; active compounds read low. viability, % at 10 µM. 1.2% of 140,000 active;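 active = viability at or below a set limit, 4 SD under the median of all tested compounds, cut at about 3.7% in these data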;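 note: PTEN knockout HCT116 line with beta catenin targeted HCT116 as companion control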
* = called active by the depositor; . = not tested or not shown. Shown is part of a subset that was picked to be rich in hits.

SMILES | H69AR inhibit | HCT116 bCat-KO | Lung fibro prol | HUVEC prolif 384 | HCT116 PTEN-null
Cc1cc(C)c2nc(N3CCCN(C(=O)c4ccco4)CC3)c(C#N)cc2c1 | 35* | 11 | 97 | 98 | 8
O=C(Nc1ccccc1)OC1CCC2CC1CCC2OC(=O)Nc1ccccc1 (stereo unspecified) | . | 36 | . | . | 38
Cc1ccc(SCC(=O)N2CCOCC2)cc1 | . | 91 | . | . | 99
O=C(c1ccc2c(=O)n3c(nc2c1)CCCCC3)N1CCN(C(c2ccccc2)c2ccccc2)CC1 | . | 72 | . | . | 59
O=C(CSc1nc2ccccc2o1)N1CCN(S(=O)(=O)c2ccc3ccccc3c2)CC1 | . | 39 | . | . | 48
Cc1nc(S(=O)(=O)N(C)c2ccccc2)c(C#N)c(C)c1Cl | 4.2* | 3.3* | 39* | 83 | 4
CCc1nnc(NC(=O)c2ccc(S(=O)(=O)N(CC)Cc3ccccc3)cc2)o1 | 21* | 18 | 69 | 70 | 12
Cc1nc2ccsc2c(=O)n1-c1ccc(Cl)cc1 | . | 102 | . | . | 101
CCOC1OC(=O)C(Cl)=C1Nc1ccccc1C (stereo unspecified) | . | 95 | . | . | 98
COc1ccc(OCc2nc(N)nc(Nc3ccccc3)n2)cc1 | 90 | 94 | 93 | 120 | 98
COc1cc(NS(=O)(=O)c2ccc3c(c2)oc(=O)n3C)cc(OC)c1OC | 27* | 31 | 92 | 71 | 28
CCN(CC)c1ccc(NC(=O)c2cc(Cl)ccc2OC)cc1 | 48 | 64 | 74 | 31 | 67
COc1ccc(-c2nnc(NC(=O)c3ccc(S(=O)(=O)N4CCc5ccccc5C4)cc3)o2)cc1 | 18* | 22 | 69 | 13* | 16
Cc1cccc(C)c1NC(=O)CNc1ncnc2sc(C)c(C)c12 | . | 91 | . | . | 104
Cc1c(C(=O)N/N=C/c2cccs2)nc2ccccn12 | . | 89 | . | . | 91
Cc1ccc(C)c(NC(=S)c2ccccn2)c1 | 2.7* | 2.7* | 80 | 87 | 3.8*
Cc1ccc(S(=O)(=O)Nc2ccc(NC(=O)Nc3cccc(C(F)(F)F)c3)cc2)cc1 | . | 1.2* | . | . | 1.6*
O=C(/C=C\c1cn(-c2ccccc2)nc1-c1ccccc1)Nc1nccs1 | . | 1.6* | . | . | 1.2*
N#Cc1ccc(-c2cccnc2)nc1SCC(=O)Nc1sc2c(c1C#N)CCC2 | 101 | 87 | 31* | 38 | 93
CN1CCN(c2nc(-c3ccccc3)c3cc(Cl)ccc3n2)CC1 | 39* | 56 | 72 | 49 | 44
C=C(C)COc1ccc(-c2ncncc2Oc2ccc(OC)cc2)c(O)c1 | 48 | 85 | 98 | 89 | 87
CCSc1nc(CC)c2c(c1C#N)CCCC2 | . | 86 | . | . | 102
CCOC(=O)c1sc(NC(=O)C2CCCO2)c(C(=O)OCC)c1C (stereo unspecified) | 90 | . | 103 | 99 | .
O=C(CNC(=O)c1ccccc1)N/N=C/c1ccc([N+](=O)[O-])o1 | . | 15 | . | . | 21
CN(C)c1ccccc1C(=O)c1ccccc1N(C)C | 14* | 19 | 59 | 59 | 19
SMILES | H69AR inhibit | HCT116 bCat-KO | Lung fibro prol | HUVEC prolif 384 | HCT116 PTEN-null
Cc1nc2cc(N3CCN(C)CC3)c(NC(=O)Cc3ccccc3)cc2c(=O)n1Cc1ccccc1 | . | 83 | 94 | 80 | 77
CN(C)CCCN1C(=O)c2cccc3c([N+](=O)[O-])ccc(c23)C1=O | . | 1.4* | . | . | 1.6*
COc1ccc(-n2c(N)c(C(=O)NCc3ccco3)c3nc4ccccc4nc32)c(OC)c1 | 32* | 67 | 89 | 69 | 72
COc1cc(C(=O)Nc2cc(-c3nc4cc(C)ccc4o3)ccc2C)cc(OC)c1OC | 30* | 97 | 58 | 43 | 88
COc1ccc(Oc2cn[nH]c2-c2ccc(O)cc2O)cc1 | 92 | 86 | 96 | 85 | 82
COc1ccc(NC(=O)CCCn2c(=O)c3sccc3n(Cc3ccccc3C)c2=O)cc1 | . | 81 | . | . | 95
CS(=O)(=O)c1ccc(Sc2nc3ccccc3s2)c([N+](=O)[O-])c1 | . | 7 | . | . | 10
O=C(NC1CCCCC1)N(Cc1cc2cc3c(cc2[nH]c1=O)OCCO3)C1CCCCC1 | 36* | 74 | 85 | 85 | 77
CCn1nnc(-c2ccccc2NS(=O)(=O)c2ccc(C(=O)OC)cc2)n1 | 17* | 43 | 104 | 86 | 41
CCN(CC)c1ccc(NC(=O)c2ccccc2F)cc1 | 26* | 33 | 71 | 47 | 31

From PubChem
